{
  "source": "paper PMC3941648",
  "about": "(Protein and peptide letters, 2014)",
  "assay_type_in_all_cases": "cell-based, Chinese hamster",
  "key": {"[1]": {"system": "pgs D-677 cells (heparan sulfate-defective CHO K1 mutant)", "assay": "Cellular uptake of FITC-labeled peptides, flow cytometry and confocal microscopy", "settings": "deduced from uptake in pgs D-677 versus wt CHO K1; 20 μM, 2 h, 37°C", "summary_of_the_method": "(§1)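 CHO K1 wild-type and GAG-deficient mutants were grown in DMEM/F12 with 10% FBS at 37 °C. At ~75% confluence (48 h after seeding), cells were exposed to 20 μM FITC-labelled peptide for 2 h at 37 °C, then trypsinised, washed and analysed by flow cytometry. Dead cells (7-AAD-positive) were gated out, ≥5,000 events were collected and uptake was expressed relative to wild-type. Confocal imaging used a ~0.40 micron mid Z-section. Triplicates, mean ± S.D., t test.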"}, "[2]": {"system": "pgs F-17 cells (2-O-sulfation-defective CHO K1 mutant)", "assay": "Cellular uptake of FITC-labeled peptides, flow cytometry", "settings": "20 μM FITC-labeled peptide, 2 h, 37°C", "summary_of_the_method": "(§2)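 Mutant and wild-type CHO K1 cells were seeded 48 h before use and treated at ~75% confluence with 20 μM FITC-labelled peptide in DMEM/F12 for 2 h at 37 °C. Cells were washed, trypsinised for 5 min and resuspended at 2×10⁶ cells/ml. 7-AAD (0.5 ng/μl final) excluded dead cells. Fluorescence was read with 488-nm excitation on ≥5,000 live events and compared with wild-type. Triplicates, mean ± S.D.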"}, "[3]": {"system": "pgs C-605 cells (sulfate transporter-defective CHO K1 mutant)", "assay": "Cellular uptake of FITC-labeled peptides, flow cytometry", "settings": "20 μM FITC-labeled peptide, 2 h, 37°C", "summary_of_the_method": "as §2"}, "pgs A-745 cells": {"system": "pgs A-745 cells", "assay": "Cellular uptake of peptide-horseradish peroxidase", "settings": "pgs A-745 cells lacking surface GAGs; 240 ng/ml complex, 30 min, 37°C; TMB substrate, 405 nm; n=3"}, "wild-type CHO K1 cells": {"system": "wild-type CHO K1 cells", "assay": "Cellular uptake of FITC-labeled peptides, flow cytometry and confocal microscopy", "settings": "as stated in the abstract; cell type not stated", "summary_of_the_method": "as §1"}},
  "note": "Entries after “also recorded” stand apart in the source; their conditions may differ. *: point of attachment. FITC = O=C1OC2(c3ccc(O)cc3Oc3cc(O)ccc32)c2ccc(NC(=S)*)cc21; Biotin = O=C1N[C@H]2[C@H](CS[C@H]2CCCCC(=O)*)N1; Ahx = NCCCCCC(=O)O",
  "data": [
    {"substance": "{FITC-Ahx}-KKGFYKKKQCRPSKGRKRGFCW-NH2 (cysteine pairing not given here) [KW-22]", "values": [
      {"measurement": "Contribution of heparan sulfate to total uptake", "setting": "[1]", "result": "~ 38%"},
      {"measurement": "Cellular uptake compared with wt CHO K1", "setting": "[2]", "result": "comparable to that in wt cells; also recorded: barely affected"},
      {"measurement": "Cellular fluorescence (uptake) compared with wt CHO K1", "setting": "[3]", "result": "comparable with that of the wt cells"}
    ]},
    {"substance": "{Biotin-Ahx}-KKGFYKKKQCRPSKGRKRGFCWAVDKYG-NH2 (cysteine pairing not given here) [KG-28]", "values": [
      {"measurement": "Uptake of complex into cells (peroxidase activity of cell extracts)", "setting": "pgs A-745 cells", "result": "abolished"}
    ]},
    {"substance": "{FITC-Ahx}-KKGFYKKK-NH2 [KK-8]", "values": [
      {"measurement": "Uptake activity retained within KW-22 (abstract)", "setting": "wild-type CHO K1 cells", "result": "no uptake activity"}
    ]}
  ]
}
